# Measurements as given in article PMC9989852 (Food and chemical toxicology : an international journal …, 2022).
# Several values for one entry are separate records, joined by “and”; a condition that tells them apart may be missing. Identical values can stand only once.
# Assays:
# [1] = tested on: auricular draining lymph nodes (dLNs); assay: Draining lymph node phenotyping by flow cytometry after 28-day dermal exposure; format: in vivo, B6C3F1 mice; conditions: 28 days
# Method in brief: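 Female B6C3F1 mice (5/group) received 25 μl/ear daily to the dorsal ears in acetone. About 24 h after the last dose, tissues went into RPMI: both auricular dLNs, half spleen and one ear pinna. Single-cell suspensions were acquired on an LSR II, with populations gated per supplemental strategy and FMO gating controls. Results are mean ± SE, n=5, by one-way ANOVA.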
# liver = assay: Liver histopathology after 28-day dermal exposure; format: in vivo, B6C3F1 mice; conditions: 28 days, mice affected of 5
# Method in brief: (§1)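 Female B6C3F1 mice (5/group) received 25 μl/ear on the dorsal ear surfaces daily, with acetone as vehicle. Tissues were formalin-fixed about 24 h after the last dose: liver remainder, half spleen, right kidney and half ear pinna. Sections were paraffin-embedded, cut at 5 μm and stained with H&E. A veterinary pathologist read them per STP guideline and graded 1 (minimal) to 5 (severe) by extent.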
# ear pinna [2] = assay: Ear; format: in vivo, B6C3F1 mice; conditions: dermal, 28 days, mice affected of 5
# Method in brief: as §1
# kidney, spleen = assay: Kidney and spleen histopathology after 28-day dermal exposure; format: in vivo, B6C3F1 mice; conditions: 1.25–5%, 28 days, data not shown
# Method in brief: as §1
# [3] = PFAS concentration in serum; format: in vivo, B6C3F1 mice; conditions: dermal, 28 days
# Method in brief: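 Serum came by cardiac puncture about 24 h after the final daily ear dose (25 μl/ear, acetone vehicle; female B6C3F1 mice). Samples underwent solid-phase extraction and LC/MS/MS. Short-chain analytes were quantified as linear isomer only; the legacy comparator was quantified as linear plus branched. Data are mean ± SE of 4–5 mice, one-way ANOVA with Dunnett's vs vehicle.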
# [4] = PFAS concentration in pooled urine; format: in vivo, B6C3F1 mice; conditions: 5%, dermal, 28 days; 5 pooled samples
# Method in brief: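 Urine was caught in a weigh boat as it was excreted during CO2 euthanasia, about 24 h after the final daily ear dose (25 μl/ear, acetone vehicle; female B6C3F1 mice). The 5 mice per group were pooled, with variable volume. Samples underwent solid-phase extraction and LC/MS/MS, as linear isomer for short-chain analytes and linear plus branched for the comparator. Each group gave a single value without statistics.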
# B6C3F1 mice = assay: Organ weights and body weight after 28-day dermal exposure; format: in vivo; conditions: 28 days
# liver (caudate) = assay: Liver gene expression; format: in vivo, B6C3F1 mice; conditions: dermal, 28 days
# Method in brief: (§2)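 Dosing was daily topical to both dorsal ears (25 μl/ear, acetone vehicle) in female B6C3F1 mice. Liver caudate lobe or half ear pinna was stored in RNAlater and homogenized in RLT buffer. RNA was isolated on RNeasy columns with DNase, and 1–2 μg was reverse-transcribed. TaqMan real-time PCR was read as 2−ΔΔCT vs vehicle, normalized to β-actin. Statistics: ANOVA/Dunnett's, or Kruskal-Wallis/Dunn's for unequal variance.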
# ear pinna [5] = assay: Skin; format: in vivo, B6C3F1 mice; conditions: dermal, 28 days
# Method in brief: as §2
smiles,measurement,setting,value
"O=C(O)C(F)(F)C(F)(F)C(F)(F)C(F)(F)C(F)(F)F [PFHxA, perfluorohexanoic acid]",dLN B-cells cell number,[1]; 1.25%,28.40 ± 6.63 × 10^5
same,dLN B-cells frequency,[1]; 1.25%,18.06 ± 2.12%
same,dLN CD4^+ cell number,[1]; 1.25%,5.93 ± 0.59 × 10^6
same,dLN CD4^+ frequency,[1]; 1.25%,40.24 ± 1.70%
same,dLN CD8^+ cell number,[1]; 1.25%,42.50 ± 4.15 × 10^5
same,dLN CD8^+ frequency,[1]; 1.25%,28.94 ± 1.29%
same,dLN CD11b+ cell number,[1]; 1.25%,16.20 ±3.71 × 10^4
same,dLN CD11b+ frequency,[1]; 1.25%,1.04 ± 0.12%
same,dLN CD86 B-cells,[1]; 1.25%,98.74 ±6.64 MFI
same,dLN CD86 DCs,[1]; 1.25%,11.60 ± 1.51 MFI x 10^2
same,dLN Dendritic Cells cell number,[1]; 1.25%,29.00 ±2.99 × 10^4
same,dLN Dendritic Cells frequency,[1]; 1.25%,2.01 ± 0.22 %
same,dLN Eosinophils cell number,[1]; 1.25%,96.70 ± 17.60 × 10^2
same,dLN MHCII B-cells,[1]; 1.25%,7.07 ± 0.37 MFI × 10^2
same,dLN MHCII DCs,[1]; 1.25%,57.30 ±2.79 MFI × IQ^2
same,dLN NK cell number,[1]; 1.25%,11.60 ±0.64 × 10^4
same,dLN NK frequency,[1]; 1.25%,0.82 ± 0.08%
same,dLN Neutrophils cell number,[1]; 1.25%,18.80 ±5.25 × 10^2
same,dLN Total Cellularity,[1]; 1.25%,15.00 ± 1.92 × 10^6
same,dLN B-cells cell number,[1]; 2.5%,32.50 ± 3.50 × 10^5
same,dLN B-cells frequency,[1]; 2.5%,15.94 ± 0.38%
same,dLN CD4^+ cell number,[1]; 2.5%,8.16 ± 0.58 × 10^6
same,dLN CD4^+ frequency,[1]; 2.5%,40.56 ± 1.03%
same,dLN CD8^+ cell number,[1]; 2.5%,56.80 ± 5.72 × 10^5
same,dLN CD8^+ frequency,[1]; 2.5%,27.94 ± 0.36%
same,dLN CD11b+ cell number,[1]; 2.5%,25.30 ± 2.29 × 10^4
same,dLN CD11b+ frequency,[1]; 2.5%,1.25 ± 0.04 %
same,dLN CD86 B-cells,[1]; 2.5%,93.54 ± 1.71 MFI
same,dLN CD86 DCs,[1]; 2.5%,13.20 ± 1.29 MFI x 10^2
same,dLN Dendritic Cells cell number,[1]; 2.5%,47.00 ± 5.39 × 10^4
same,dLN Dendritic Cells frequency,[1]; 2.5%,2.32 ± 0.14 %
same,dLN Eosinophils cell number,[1]; 2.5%,140.00 ± 17.30 × 10^2
same,dLN MHCII B-cells,[1]; 2.5%,7.16 ± 0.11 MFI × 10^2
same,dLN MHCII DCs,[1]; 2.5%,63.50 ± 5.71 MFI × IQ^2
same,dLN NK cell number,[1]; 2.5%,19.50 ± 2.26 × 10^4
same,dLN NK frequency,[1]; 2.5%,0.95 ± 0.03 %
same,dLN Neutrophils cell number,[1]; 2.5%,21.50 ± 1.28 × 10^2
same,dLN Total Cellularity,[1]; 2.5%,20.30 ± 1.81 × 10^6
same,dLN B-cells cell number,[1]; 5%,37.30 ± 1.54 × 10^5
same,dLN B-cells frequency,[1]; 5%,17.38 ± 0.94%
same,dLN CD4^+ frequency,[1]; 5%,41.58 ± 0.62%
same,dLN CD8^+ cell number,[1]; 5%,58.40 ± 4.46 × 10^5
same,dLN CD8^+ frequency,[1]; 5%,26.82 ± 0.64%
same,dLN CD11b+ cell number,[1]; 5%,26.00 ± 3.54 × 10^4
same,dLN CD11b+ frequency,[1]; 5%,1.18 ± 0.11%
same,dLN CD86 B-cells,[1]; 5%,101.54 ± 3.64 MFI
same,dLN CD86 DCs,[1]; 5%,9.15 ± 0.71 MFI x 10^2
same,dLN Dendritic Cells cell number,[1]; 5%,35.40 ± 5.48 × 10^4
same,dLN Dendritic Cells frequency,[1]; 5%,1.60 ± 0.19%
same,dLN Eosinophils cell number,[1]; 5%,142.00 ± 22.90 × 10^2
same,dLN MHCII B-cells,[1]; 5%,8.02 ± 0.64 MFI × 10^2
same,dLN NK cell number,[1]; 5%,17.70 ± 2.11 × 10^4
same,dLN NK frequency,[1]; 5%,0.80 ± 0.06%
same,dLN Neutrophils cell number,[1]; 5%,16.70 ± 2.99 × 10^2
same,dLN Total Cellularity,[1]; 5%,21.70 ± 1.26 × 10^6
same,"Liver: Hypertrophy, centrilobular, hepatocyte, Mild (incidence)",liver; 1.25%,0
same,"Liver: Hypertrophy, centrilobular, hepatocyte, Minimal (incidence)",liver; 1.25%,2/5 and 2
same,"Liver: Hypertrophy, centrilobular, hepatocyte, Mild (incidence)",liver; 2.5%,0
same,"Liver: Hypertrophy, centrilobular, hepatocyte, Minimal (incidence)",liver; 2.5%,5/5 and 5
same,"Liver: Hypertrophy, centrilobular, hepatocyte, Mild (incidence)",liver; 5%,0
same,"Liver: Hypertrophy, centrilobular, hepatocyte, Minimal (incidence)",liver; 5%,5/5 and 5
same,"Ear: Degeneration/regeneration, cartilage, focal, Mild (incidence)",ear pinna [2]; 1.25%,0
same,"Ear: Fibrosis, dermis, focal, Minimal (incidence)",ear pinna [2]; 1.25%,0
same,"Ear: Hyperkeratosis, epidermis, focal, Mild (incidence)",ear pinna [2]; 1.25%,0
same,"Ear: Hyperkeratosis, epidermis, focal, Minimal (incidence)",ear pinna [2]; 1.25%,1
same,"Ear: Hyperplasia, epidermis, focal, Mild (incidence)",ear pinna [2]; 1.25%,0
same,"Ear: Hyperplasia, epidermis, focal, Minimal (incidence)",ear pinna [2]; 1.25%,5/5 and 5
same,"Ear: Inflammation, mixed cell, dermis, Minimal (incidence)",ear pinna [2]; 1.25%,0
same,"Ear: Inflammation, mononuclear cell, dermis, Minimal (incidence)",ear pinna [2]; 1.25%,0
same,"Ear: Necrosis, epidermis, multifocal, Minimal (incidence)",ear pinna [2]; 1.25%,0
same,"Ear: Degeneration/regeneration, cartilage, focal, Mild (incidence)",ear pinna [2]; 2.5%,0
same,"Ear: Fibrosis, dermis, focal, Minimal (incidence)",ear pinna [2]; 2.5%,0
same,"Ear: Hyperkeratosis, epidermis, focal, Mild (incidence)",ear pinna [2]; 2.5%,0
same,"Ear: Hyperkeratosis, epidermis, focal, Minimal (incidence)",ear pinna [2]; 2.5%,4/5 and 4
same,"Ear: Hyperplasia, epidermis, focal, Mild (incidence)",ear pinna [2]; 2.5%,0
same,"Ear: Hyperplasia, epidermis, focal, Minimal (incidence)",ear pinna [2]; 2.5%,5/5 and 5
same,"Ear: Inflammation, mixed cell, dermis, Minimal (incidence)",ear pinna [2]; 2.5%,0
same,"Ear: Inflammation, mononuclear cell, dermis, Minimal (incidence)",ear pinna [2]; 2.5%,0
same,"Ear: Necrosis, epidermis, multifocal, Minimal (incidence)",ear pinna [2]; 2.5%,0
same,"Ear: Degeneration/regeneration, cartilage, focal, Mild (incidence)",ear pinna [2]; 5%,1
same,"Ear: Fibrosis, dermis, focal, Minimal (incidence)",ear pinna [2]; 5%,5/5 and 5
same,"Ear: Hyperkeratosis, epidermis, focal, Mild (incidence)",ear pinna [2]; 5%,3/5 and 3
same,"Ear: Hyperkeratosis, epidermis, focal, Minimal (incidence)",ear pinna [2]; 5%,2/5 and 2
same,"Ear: Hyperplasia, epidermis, focal, Mild (incidence)",ear pinna [2]; 5%,4/5 and 4
same,"Ear: Hyperplasia, epidermis, focal, Minimal (incidence)",ear pinna [2]; 5%,1
same,"Ear: Inflammation, mixed cell, dermis, Minimal (incidence)",ear pinna [2]; 5%,4/5 and 4
same,"Ear: Inflammation, mononuclear cell, dermis, Minimal (incidence)",ear pinna [2]; 5%,0
same,"Ear: Necrosis, epidermis, multifocal, Minimal (incidence)",ear pinna [2]; 5%,0
same,microscopic observations in the kidney or the spleen,"kidney, spleen","No PFPeA, PFHxA, or PFHpA-related microscopic observations"
same,PFAS serum concentration vs vehicle,[3]; 2.5%,significant increase
same,PFAS serum concentration vs vehicle,[3]; 5%,significant increase
same,urine PFAS concentration,[4],1700 µg/mL
same,body weight or overt signs of toxicity,B6C3F1 mice; 1.25–5%,no changes
same,"Liver weight (% body weight), increase vs vehicle-treated mice",B6C3F1 mice; 5%,9%
same,liver Pparδ expression,liver (caudate); 1.25%,decreasing
same,liver Acox1 gene expression,liver (caudate); 2.5%,increase
same,liver Fabp1 gene expression,liver (caudate); 2.5%,increased
same,liver Pparδ expression,liver (caudate); 2.5%,decreasing
same,"liver Cd36 gene expression, increase",liver (caudate); 5%,4.6 fold
same,"liver Ehhadh gene expression, increase",liver (caudate); 5%,4.8 fold
same,liver Pparδ expression,liver (caudate); 5%,decreasing
same,skin Pparδ gene expression,ear pinna [5]; 1.25–5%,no changes
same,skin Flg gene expression,ear pinna [5]; 2.5%,increased
same,skin Pparγ gene expression,ear pinna [5]; 2.5%,decreased
same,skin Flg gene expression,ear pinna [5]; 5%,increased
same,skin Lor gene expression,ear pinna [5]; 5%,increased
same,skin PPARα gene expression,ear pinna [5]; 5%,decreased
same,skin Pparγ gene expression,ear pinna [5]; 5%,decreased
same,"skin S100a8 gene expression, increase",ear pinna [5]; 5%,16.8 fold
